Experimental data taken from ChEMBL document CHEMBL2062496, “Identification of a sirtuin 3 inhibitor that displays selectivity over sirtuin 1 and 2” (Eur J Med Chem, 2012).
Active and inactive are the calls of the source. The calls are words filed in the database; no cut-off is given here.

Experiments:
[1] = biological target: T1, NAD-dependent protein deacetylase sirtuin-1 (Homo sapiens) (UniProt Q96EB6); assay: Inhibition of human SIRT1 assessed as enzyme activity using Fluor-de-Lys as substrate at 100 uM by fluorometry
T1 sequence (whole entry): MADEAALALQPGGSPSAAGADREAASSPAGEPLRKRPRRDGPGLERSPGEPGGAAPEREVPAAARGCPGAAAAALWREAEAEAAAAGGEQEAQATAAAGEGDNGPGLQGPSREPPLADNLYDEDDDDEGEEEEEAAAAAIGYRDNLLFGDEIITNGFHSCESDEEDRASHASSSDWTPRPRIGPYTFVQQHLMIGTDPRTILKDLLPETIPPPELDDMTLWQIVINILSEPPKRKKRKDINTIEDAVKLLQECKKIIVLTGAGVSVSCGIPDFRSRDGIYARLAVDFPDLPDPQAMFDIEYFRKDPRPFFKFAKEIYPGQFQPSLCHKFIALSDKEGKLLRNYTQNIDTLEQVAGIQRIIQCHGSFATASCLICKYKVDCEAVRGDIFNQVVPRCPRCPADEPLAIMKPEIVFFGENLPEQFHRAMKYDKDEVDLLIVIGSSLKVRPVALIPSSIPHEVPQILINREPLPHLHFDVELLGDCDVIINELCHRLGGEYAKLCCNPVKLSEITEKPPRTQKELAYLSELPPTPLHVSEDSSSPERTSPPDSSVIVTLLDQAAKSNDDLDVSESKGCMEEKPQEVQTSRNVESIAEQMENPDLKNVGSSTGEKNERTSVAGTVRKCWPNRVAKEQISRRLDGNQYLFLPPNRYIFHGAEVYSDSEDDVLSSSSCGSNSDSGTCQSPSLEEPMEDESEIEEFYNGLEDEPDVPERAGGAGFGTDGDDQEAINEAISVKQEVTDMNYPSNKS
Method in brief: (§1)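 Commercial Fluor-de-Lys kit, substrate human p53 379–382 peptide (Arg-His-Lys-Lys(Ac)). Human Sirt1 or Sirt2 was incubated with substrate, NAD+ and compound at 1 mM, also tested at 100 µM. Fluorescence scales with Lys382 deacetylation. Activity is expressed relative to control, mean ± S.E.M. of 3–4 replicates.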

[2] = biological target: T2, NAD-dependent protein deacetylase sirtuin-2 (Homo sapiens) (UniProt Q8IXJ6); assay: Inhibition of human SIRT2 assessed as enzyme activity using Fluor-de-Lys as substrate at 100 uM by fluorometry; method in brief: as §1
T2 sequence (whole entry): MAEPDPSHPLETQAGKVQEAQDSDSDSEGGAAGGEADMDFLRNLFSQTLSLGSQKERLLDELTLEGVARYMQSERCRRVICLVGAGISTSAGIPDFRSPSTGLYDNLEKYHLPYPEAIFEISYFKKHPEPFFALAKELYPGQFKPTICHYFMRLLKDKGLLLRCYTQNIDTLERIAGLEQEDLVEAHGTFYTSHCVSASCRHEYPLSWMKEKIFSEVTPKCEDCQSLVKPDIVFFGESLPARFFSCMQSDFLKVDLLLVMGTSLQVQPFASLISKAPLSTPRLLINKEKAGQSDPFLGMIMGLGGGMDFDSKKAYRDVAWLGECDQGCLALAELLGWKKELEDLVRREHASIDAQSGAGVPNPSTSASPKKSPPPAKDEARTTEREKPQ

[3] = biological target: T1, NAD-dependent protein deacetylase sirtuin-1 (Homo sapiens); assay: Inhibition of human SIRT1 assessed as enzyme activity using Fluor-de-Lys as substrate at 1 mM by fluorometry; parameters: scale not given: the % may be the effect or the level left; method in brief: as §1
[4] = biological target: T2, NAD-dependent protein deacetylase sirtuin-2 (Homo sapiens); assay: Inhibition of human SIRT2 assessed as enzyme activity using Fluor-de-Lys as substrate at 1 mM by fluorometry; parameters: scale not given: the % may be the effect or the level left; method in brief: as §1
SK-MEL-28 [5] = assay: Effect on ATP level in human SK-MEL-28 cells maintained in medium containing GF and glucose at 100 uM after 24 hrs by luciferase-based assay; format: functional, cell-based
Method in brief: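 SK-MEL-28 cells in DMEM with 10% FBS, grown 24 h in 96-well plates in regular medium (growth factors, glucose), with or without compound at 100 µM. Antimycin served as positive control. Cellular ATP was released with a somatic cell releasing reagent and read by luciferase/luciferin bioluminescence. Mean ± S.E.M. of 10–14 replicates from 3 separate experiments.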

SK-MEL-28 [6] = assay: Reduction in ATP level in human SK-MEL-28 cells at 100 uM maintained in Locke's solution after 24 hrs by luciferase-based assay in absence of GF and glucose; format: functional, cell-based
Method in brief: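 SK-MEL-28 cells were grown 24 h in Locke's saline lacking glucose and serum, with or without 100 µM compound; antimycin was the positive control. Cellular ATP was released with a somatic-cell releasing reagent, then luciferase/luciferin assay mix was added and bioluminescence read. Mean ± S.E.M. of 10–14 replicates from 3 separate experiments.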

[7] = Cytotoxicity against human SK-MEL-28 cells assessed as cell survival at 100 uM after 48 hrs; format: cell-based; conditions: read-out: Survival
Method in brief: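 SK-MEL-28 cells grown in DMEM with 10% foetal bovine serum, 2 mM L-glutamine, penicillin and streptomycin. Cells plated and grown 48 h with or without compound at 100 µM. On the test day, cells washed in Locke's solution (134 mM NaCl, 5 mM KCl, 4 mM NaHCO3, 10 mM HEPES pH 7.6, CaCl2, 1 mM MgCl2, 5 mM sucrose), then incubated 90 min at 37 °C. Survival expressed as percent of control.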

| SMILES | inhibition [1] | inhibition [2] | Activity [3] | Activity [4] | Activity (SK-MEL-28 [5]) | Activity (SK-MEL-28 [6]) | viability at 48 h, 100 µM [7] |
| --- | --- | --- | --- | --- | --- | --- | --- |
| O=C1NCCc2ccncc21 | inactive | inactive | 125% | 136% |  |  |  |
| O=C1NCc2ncccc21 | inactive | inactive | 88% | 111% |  |  |  |
| c1cncc(-n2ccnn2)c1 | inactive | inactive | 97% | 100% |  |  |  |
| Cc1ccc(C(=O)Nc2ccc(S(=O)(=O)O)c3cc(S(=O)(=O)O)cc(S(=O)(=O)O)c23)cc1NC(=O)c1cccc(NC(=O)Nc2cccc(C(=O)Nc3cc(C(=O)Nc4ccc(S(=O)(=O)O)c5cc(S(=O)(=O)O)cc(S(=O)(=O)O)c45)ccc3C)c2)c1 |  |  | 18% | 20% |  |  |  |
| Cc1ncccc1C(N)=O | inactive | inactive | 101% | 107% |  |  |  |
| O=C1NCc2ccncc21 | inactive | inactive | 117% | 145% |  |  |  |
| O=C1NCCc2ncccc21 | inactive | inactive | 86% | 115% |  |  |  |
| c1cncc(-c2c[nH]nn2)c1 |  |  |  |  |  |  | 69% |

Further lines, with some results ahead:

| inhibition [1] | inhibition [2] | Activity [3] | Activity [4] | SMILES | Activity (SK-MEL-28 [5]) | Activity (SK-MEL-28 [6]) | viability at 48 h, 100 µM [7] |
| --- | --- | --- | --- | --- | --- | --- | --- |
| inactive | inactive | 105% | 110% | Cc1ccncc1C(N)=O |  |  |  |
|  |  |  | 71% | NC(=O)c1cccnc1 | inactive | Active |  |
| inactive | inactive | 108% | 115% | NS(=O)(=O)c1cccnc1 |  |  |  |
| inactive | inactive | 99% | 109% | NC(=O)/C=C/c1cccnc1 |  |  |  |
